In ChEMBL document CHEMBL5143731, “N-Acylamino Saccharin as an Emerging Cysteine-Directed Covalent Warhead and Its Application in the Identification of Novel FBPase Inhibitors toward Glucose Reduction” (J Med Chem, 2022):
Activity calls are given as the source filed them. The calls are words filed in the database; no cut-off is given here.

Tests used:
[1] = Half life of the compound in GSH; type: physicochemical; details: GSH (glutathione)
Summary of the method: (§1)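 Electrophile (20 μmol) incubated at 37 °C either in pH 7.4 buffer, or in DMSO-d6/D2O (5:1), with or without glutathione. Decay followed by 1H NMR kinetics. First-order rate constant kpseudo-1st taken from ln[electrophile] versus time; t1/2 = 0.693/(60×k), in min.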

[2] = Half life of the compound in DMSO; type: physicochemical; summary of the method: as §1
[3] = Half life of the compound in buffer; type: physicochemical; summary of the method: as §1
Homo sapiens [4] = species: Homo sapiens; assay: Selectivity ratio of IC50 for human FBPase to IC50 for recombinant ALDOC (unknown origin)
Summary of the method: (§2)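 Aldolase (ALDOA/B/C) IC50 by NADH-coupled assay: enzyme plus serial compound dilutions, 0.41 mM NADH and TPI in 0.1 M Tris pH 7.4/0.2 M K-acetate, 3 min at 37 °C. Started with FBP and […], A340 read every 30 s for 6 min. Ratios against the FBPase IC50 from malachite green phosphate assay (620 nm).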

Homo sapiens [5] = species: Homo sapiens; assay: Selectivity ratio of IC50 for human FBPase to IC50 for human GAPDH
Summary of the method: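 Recombinant human GAPDH (His-tag, E. coli; 0.1 mg/mL final) preincubated 30 min with compound in 10 mM sodium pyrophosphate pH 8.5 at 37 °C. Started with arsenate, 4 mM NAD+ and 12 mM G3P; A340 at 4 min. Ratio taken against FBPase IC50 from the malachite green phosphate-release assay.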

Homo sapiens [6] = species: Homo sapiens; assay: Selectivity ratio of IC50 for human FBPase to IC50 for recombinant ALDOA (unknown origin); summary of the method: as §2
[7] = target: T1, Fructose-1,6-bisphosphatase 1 (Homo sapiens, UniProt P09467); assay: Inhibition of human FBPase expressed Escherichia coli BL21 in by malachite green dye based spectrophotometry
T1 sequence (P09467 whole entry): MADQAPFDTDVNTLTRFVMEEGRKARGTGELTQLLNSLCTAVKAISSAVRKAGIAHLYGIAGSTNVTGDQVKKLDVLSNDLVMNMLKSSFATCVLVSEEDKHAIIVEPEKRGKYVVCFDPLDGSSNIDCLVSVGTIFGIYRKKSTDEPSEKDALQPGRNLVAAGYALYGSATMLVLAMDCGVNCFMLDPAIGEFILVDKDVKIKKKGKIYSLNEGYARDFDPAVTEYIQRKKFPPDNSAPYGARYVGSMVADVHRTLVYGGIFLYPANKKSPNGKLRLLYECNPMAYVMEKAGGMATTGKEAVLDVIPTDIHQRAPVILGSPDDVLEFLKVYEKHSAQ
Summary of the method: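 His-tagged human liver FBPase expressed in E. coli BL21(DE3) and purified by Ni affinity. Phosphate released from FBP complexed with ammonium molybdate/malachite green and read at 620 nm against a KH2PO4 standard curve (2−60 μM). Initial rates at saturating substrate, fixed effector and varied inhibitor fitted to the Hill equation for IC50.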

Homo sapiens [8] = species: Homo sapiens; assay: Selectivity ratio of IC50 for human FBPase to IC50 for recombinant ALDOB (unknown origin); summary of the method: as §2
[9] = target: Epidermal growth factor receptor (Homo sapiens) (UniProt P00533); assay: Inhibition of EGFR (unknown origin) at 300 uM measured after 40 mins in presence of ATP by luminescence assay relative to control
Summary of the method: (§3)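 Kinase reaction (50 μL): 40 mM Tris pH 7.4, 10 mM MgCl2, 0.1 mg/mL BSA, 1 mM DTT, 10 μM ATP, kinase and substrate, with 1% final DMSO. Run 40 min at 30 °C. Residual ATP read by Kinase-Glo Plus luminescence, inversely related to kinase activity.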

[10] = target: Tyrosine-protein kinase BTK (Homo sapiens) (UniProt Q06187); assay: Inhibition of BTK (unknown origin) at 300 uM measured after 40 mins in presence of ATP by luminescence assay relative to control; summary of the method: as §3
[11] = target: T2, Tyrosine-protein kinase JAK3 (Homo sapiens) (UniProt P52333); assay: Inhibition of JAK3 (unknown origin) at 300 uM measured after 40 mins in presence of ATP by luminescence assay relative to control; summary of the method: as §3
T2 sequence (whole entry): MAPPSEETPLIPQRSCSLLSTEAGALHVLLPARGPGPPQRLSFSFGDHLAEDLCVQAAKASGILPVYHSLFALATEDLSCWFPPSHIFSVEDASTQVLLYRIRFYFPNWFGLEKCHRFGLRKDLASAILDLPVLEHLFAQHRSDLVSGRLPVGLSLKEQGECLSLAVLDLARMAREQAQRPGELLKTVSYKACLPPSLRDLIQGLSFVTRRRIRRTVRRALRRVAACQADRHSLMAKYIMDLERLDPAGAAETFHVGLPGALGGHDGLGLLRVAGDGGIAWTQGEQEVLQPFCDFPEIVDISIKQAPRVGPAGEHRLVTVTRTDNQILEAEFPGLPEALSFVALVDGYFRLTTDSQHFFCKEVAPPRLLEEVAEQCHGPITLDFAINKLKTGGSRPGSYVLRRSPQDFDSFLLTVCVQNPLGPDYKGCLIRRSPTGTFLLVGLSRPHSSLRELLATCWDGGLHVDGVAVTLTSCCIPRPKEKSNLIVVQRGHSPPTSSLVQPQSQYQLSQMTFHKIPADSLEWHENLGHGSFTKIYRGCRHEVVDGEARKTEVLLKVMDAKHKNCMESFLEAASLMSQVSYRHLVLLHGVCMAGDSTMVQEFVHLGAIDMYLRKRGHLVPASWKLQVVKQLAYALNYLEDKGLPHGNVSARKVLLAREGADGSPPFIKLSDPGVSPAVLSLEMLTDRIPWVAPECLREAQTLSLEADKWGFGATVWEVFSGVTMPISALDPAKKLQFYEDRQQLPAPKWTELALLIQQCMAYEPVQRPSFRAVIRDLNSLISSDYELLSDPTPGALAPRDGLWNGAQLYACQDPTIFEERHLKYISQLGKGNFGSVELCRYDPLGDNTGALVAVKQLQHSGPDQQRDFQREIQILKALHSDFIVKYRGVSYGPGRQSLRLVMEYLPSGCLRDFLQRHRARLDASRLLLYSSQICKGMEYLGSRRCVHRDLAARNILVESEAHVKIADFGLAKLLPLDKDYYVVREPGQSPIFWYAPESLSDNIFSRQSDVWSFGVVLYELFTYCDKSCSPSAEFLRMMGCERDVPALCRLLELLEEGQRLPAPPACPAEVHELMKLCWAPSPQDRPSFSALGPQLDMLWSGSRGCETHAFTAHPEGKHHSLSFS

in vivo [12] = details: ICR, mouse, ip, 30 mg/kg
in vivo [13] = details: ICR, mouse, ip, 30 mg/kg; remark: listed apart in the source
in vivo [14] = details: ICR, mouse, ip, 30 mg/kg; remark: listed apart in the source
[15] = AUCt in 12 hrs fasted ICR mouse at 30 mg/kg, ip measured after 24 hrs by LC-MS/MS analysis; details: in vivo
[16] = target: T3, Fructose-1,6-bisphosphatase 1 (Homo sapiens) (UniProt P09467); assay: Binding affinity to ABPP-labeled FBPase (unknown origin) by silver staining based streptavidin blotting; details: dose 2-10 µM, DDE = dose-dependent effect
T3 sequence (whole entry): T1 sequence (P09467 whole entry)
Summary of the method: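 LO2 cell lysate (2 mg/mL protein, RPMI-1640/10% FBS cultures lysed at 70−80% confluence) or purified FBPase labelled with a series of alkyne probe concentrations, 37 °C, 2 h. CuAAC with 0.5 mM each of biotin-PEG3-azide, ascorbate, THPTA and CuSO4, 37 °C, 1 h. Samples run on 10% SDS-PAGE, then silver staining and streptavidin-HRP blot with ECL detection.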

[17] = target: T3, Fructose-1,6-bisphosphatase 1 (Homo sapiens); assay: Binding affinity to ABPP-labeled FBPase (unknown origin) at 2 to 8 uM by silver staining based streptavidin blotting; details: dose 2-8 µM
Summary of the method: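 LO2 lysate (2 mg/mL) treated with 2−8 μM alkyne probe, 37 °C, 2 h. Click-biotinylated by CuAAC (0.5 mM reagents, 1 h, 37 °C), resolved by 10% SDS-PAGE. Probed by silver stain and streptavidin-HRP blot; labelled bands near 35 kDa read. 2 μM iodoacetamide alkyne served as the reference.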

Sequence of Epidermal growth factor receptor (Homo sapiens) (P00533 whole entry): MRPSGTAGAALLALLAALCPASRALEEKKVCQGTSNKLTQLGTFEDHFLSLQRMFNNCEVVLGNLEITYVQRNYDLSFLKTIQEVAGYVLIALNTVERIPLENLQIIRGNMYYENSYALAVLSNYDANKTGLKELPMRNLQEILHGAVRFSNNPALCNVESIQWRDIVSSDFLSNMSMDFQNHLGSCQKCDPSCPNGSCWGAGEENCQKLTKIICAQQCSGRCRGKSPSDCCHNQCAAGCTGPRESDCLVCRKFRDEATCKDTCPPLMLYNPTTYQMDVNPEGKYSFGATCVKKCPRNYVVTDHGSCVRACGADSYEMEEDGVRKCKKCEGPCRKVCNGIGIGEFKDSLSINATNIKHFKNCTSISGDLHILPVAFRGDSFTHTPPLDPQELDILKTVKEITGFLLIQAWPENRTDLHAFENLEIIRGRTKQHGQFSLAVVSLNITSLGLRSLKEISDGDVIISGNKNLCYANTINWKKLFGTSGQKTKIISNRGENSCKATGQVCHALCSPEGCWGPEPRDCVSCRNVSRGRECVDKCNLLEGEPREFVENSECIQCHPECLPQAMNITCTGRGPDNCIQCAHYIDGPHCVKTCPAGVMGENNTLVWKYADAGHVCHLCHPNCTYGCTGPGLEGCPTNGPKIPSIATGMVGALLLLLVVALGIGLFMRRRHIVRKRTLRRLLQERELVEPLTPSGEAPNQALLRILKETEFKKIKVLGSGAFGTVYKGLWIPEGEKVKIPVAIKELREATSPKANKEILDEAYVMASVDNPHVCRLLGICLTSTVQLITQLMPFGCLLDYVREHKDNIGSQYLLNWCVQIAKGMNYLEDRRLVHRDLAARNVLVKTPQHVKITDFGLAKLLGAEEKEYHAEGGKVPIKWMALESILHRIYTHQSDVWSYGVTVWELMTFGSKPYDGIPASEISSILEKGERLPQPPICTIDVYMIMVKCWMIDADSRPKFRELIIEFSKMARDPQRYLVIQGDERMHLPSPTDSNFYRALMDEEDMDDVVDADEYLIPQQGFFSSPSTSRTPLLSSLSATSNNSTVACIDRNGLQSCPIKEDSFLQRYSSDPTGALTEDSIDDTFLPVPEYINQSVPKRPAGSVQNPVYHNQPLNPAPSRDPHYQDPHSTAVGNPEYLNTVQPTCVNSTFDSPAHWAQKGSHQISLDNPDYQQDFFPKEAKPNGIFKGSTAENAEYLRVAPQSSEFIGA
Sequence of Tyrosine-protein kinase BTK (Homo sapiens) (Q06187 whole entry): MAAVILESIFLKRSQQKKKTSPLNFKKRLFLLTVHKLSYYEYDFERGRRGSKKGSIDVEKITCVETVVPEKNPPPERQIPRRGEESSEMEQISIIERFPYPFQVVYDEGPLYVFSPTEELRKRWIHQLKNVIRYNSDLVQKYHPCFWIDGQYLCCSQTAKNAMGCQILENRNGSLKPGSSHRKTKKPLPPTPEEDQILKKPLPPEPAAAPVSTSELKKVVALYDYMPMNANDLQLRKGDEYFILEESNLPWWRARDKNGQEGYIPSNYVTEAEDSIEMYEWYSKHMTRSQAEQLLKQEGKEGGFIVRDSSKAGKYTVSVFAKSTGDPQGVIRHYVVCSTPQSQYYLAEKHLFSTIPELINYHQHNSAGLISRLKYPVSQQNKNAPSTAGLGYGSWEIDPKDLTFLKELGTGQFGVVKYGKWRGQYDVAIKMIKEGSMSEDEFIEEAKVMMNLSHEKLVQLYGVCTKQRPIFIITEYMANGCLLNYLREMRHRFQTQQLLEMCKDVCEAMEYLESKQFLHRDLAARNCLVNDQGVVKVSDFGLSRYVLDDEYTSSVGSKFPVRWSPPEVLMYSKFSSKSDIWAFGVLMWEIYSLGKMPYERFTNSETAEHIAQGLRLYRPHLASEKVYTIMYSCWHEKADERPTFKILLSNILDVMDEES

Row | SMILES | half-life [1] [h] | half-life [2] [h] | half-life [3] [h] | also measured
1 | O=C(NCc1cccc2ccccc12)N1C(=O)c2ccccc2S1(=O)=O | 0.395 | > 167 | > 167 | –
2 | COc1ccc(CNC(=O)N2C(=O)c3ccccc3S2(=O)=O)cc1 | 0.187 | – | – | –
3 | COc1cccc(CNC(=O)N2C(=O)c3ccccc3S2(=O)=O)c1 | 0.523 | > 167 | > 167 | Ratio IC50 (Homo sapiens [4]): > 25; Ratio IC50 (Homo sapiens [5]): > 25; Ratio IC50 (Homo sapiens [6]): > 25; IC50 [7]: 1.9 µM; Ratio IC50 (Homo sapiens [8]): > 25
4 | O=C(NCc1cccs1)N1C(=O)c2ccccc2S1(=O)=O | 0.365 | > 167 | > 167 | –
5 | O=C(c1ccccc1)N1C(=O)c2ccccc2S1(=O)=O | – | > 0.875 | > 167 | –
6 | O=C(NCc1ccccc1F)N1C(=O)c2ccccc2S1(=O)=O | 0.598 | > 167 | > 167 | Ratio IC50 (Homo sapiens [4]): > 25; Ratio IC50 (Homo sapiens [5]): 16.3; Ratio IC50 (Homo sapiens [6]): > 25; IC50 [7]: 4.2 µM; Ratio IC50 (Homo sapiens [8]): > 25
7 | O=C(Oc1ccccc1)N1C(=O)c2ccccc2S1(=O)=O | – | 3.04 | > 167 | –
8 | O=C(NCc1ccc(Br)cc1)N1C(=O)c2ccccc2S1(=O)=O | 0.187 | – | – | –
9 | CCCNC(=O)N1C(=O)c2ccccc2S1(=O)=O | 0.775 | > 167 | > 167 | IC50 [7]: > 500 µM
10 | O=C(NCc1ccccc1Br)N1C(=O)c2ccccc2S1(=O)=O | 0.253 | > 167 | > 167 | –
11 | O=C(NCc1ccccc1C(F)(F)F)N1C(=O)c2ccccc2S1(=O)=O | 0.187 | > 167 | > 167 | –
12 | O=C1NS(=O)(=O)c2ccccc21 [SACCHARIN] | – | – | – | Cmax at 12 h (in vivo [12]): 29900 ng/mL; half-life at 12 h (in vivo [13]): 1.11 h; Tmax at 12 h (in vivo [14]): 0.25 h; AUC(0-t) at 12 h [15]: 14000 ng·h/mL
13 | O=C(Cc1ccccc1)N1C(=O)c2ccccc2S1(=O)=O | – | 3.4 | > 167 | –
14 | C#Cc1ccc(CNC(=O)N2C(=O)c3ccccc3S2(=O)=O)cc1 | – | – | – | Activity [16]: Dde; Activity [17]: Active
15 | O=C(NCCc1ccccc1)N1C(=O)c2ccccc2S1(=O)=O | 0.56 | > 167 | > 167 | –

More lines, main results first:

Row | half-life [1] [h] | half-life [2] [h] | half-life [3] [h] | SMILES | also measured
16 | > 167 | > 167 | > 167 | O=C(c1ccccc1)N1Cc2ccccc2C1=O | –
17 | 0.212 | > 167 | > 167 | O=C(NCc1ccc(C(F)(F)F)cc1)N1C(=O)c2ccccc2S1(=O)=O | –
18 | 1.12 | > 167 | > 167 | COc1ccccc1CNC(=O)N1C(=O)c2ccccc2S1(=O)=O | Ratio IC50 (Homo sapiens [4]): > 25; inhibition [9]: < 50%; inhibition [10]: < 50%; Ratio IC50 (Homo sapiens [5]): > 25; Ratio IC50 (Homo sapiens [6]): > 25; IC50 [7]: 1.7 µM; Ratio IC50 (Homo sapiens [8]): > 25; inhibition [11]: < 50%
19 | 0.42 | > 167 | > 167 | O=C(NCc1ccccc1Cl)N1C(=O)c2ccccc2S1(=O)=O | –
20 | 0.663 | > 167 | > 167 | CC(NC(=O)N1C(=O)c2ccccc2S1(=O)=O)c1ccccc1 (stereo not given) | Ratio IC50 (Homo sapiens [4]): > 25; Ratio IC50 (Homo sapiens [5]): 1.3; Ratio IC50 (Homo sapiens [6]): > 25; IC50 [7]: 8.7 µM; Ratio IC50 (Homo sapiens [8]): > 25
21 | – | 5.78 | > 167 | O=C(CCc1ccccc1)N1C(=O)c2ccccc2S1(=O)=O | –
22 | 0.792 | > 167 | > 167 | Cc1ccccc1CNC(=O)N1C(=O)c2ccccc2S1(=O)=O | Ratio IC50 (Homo sapiens [4]): > 25; Ratio IC50 (Homo sapiens [5]): 3.6; Ratio IC50 (Homo sapiens [6]): > 25; IC50 [7]: 3.6 µM; Ratio IC50 (Homo sapiens [8]): > 25
23 | 0.492 | > 167 | > 167 | O=C(NCc1cccc(Br)c1)N1C(=O)c2ccccc2S1(=O)=O | –
24 | 0.963 | > 167 | > 167 | O=C(NCC1CCCCC1)N1C(=O)c2ccccc2S1(=O)=O | IC50 [7]: 16.4 µM
25 | > 167 | > 167 | > 167 | O=C(c1ccccc1)N1Cc2ccccc2S1(=O)=O | –
26 | < 0.0167 | > 167 | > 167 | O=C(OCc1ccccc1)N1C(=O)c2ccccc2S1(=O)=O | –
